Published values from different studies.
Compare with care: the assays were run in different laboratories.
Read-out: cell growth or viability

| Structure (SMILES) | cell line | technique | concentration | time | measurement | result |
| --- | --- | --- | --- | --- | --- | --- |
| Nc1ncnc2c1c(/C=C/C(=O)N1CCCCC1)nn2CC1CCCC1 | OE33 | resazurin | – | 5 days | EC50 | > 30000 nM |
| CC(C)(C)c1cnc(CSc2cnc(NC(=O)C3CCN(C(=O)CCCSc4cccc5c4C(=O)N(C4CCC(=O)NC4=O)C5=O)CC3)s2)o1 (stereo not shown) | HH | CCK-8 | 1 nM | – | viability | 98.1% |
| CC(=NNC(=O)c1ccc(N)cc1)c1ccc(Nc2nnc(-c3ccc(Cl)cc3)c3ccccc23)cc1 | HepG2 | MTT | 0.312 µM | 24 h | viability | 98.2% |
| CC(C)(C)c1cnc(CSc2cnc(NC(=O)C3CCN(CCCCSc4cccc5c4C(=O)N(C4CCC(=O)NC4=O)C5=O)CC3)s2)o1 (stereo not shown) | HH | CCK-8 | 0.1 µM | – | viability | 97.9% |
| CNc1ncc2c(/C=C/C(=O)O)nn(CC3CCCC3)c2n1 | OE33 | resazurin | – | 5 days | EC50 | > 30000 nM |
| O=C(Nc1ccc(Oc2nnc(-c3ccc(Cl)cc3)c3ccccc23)cc1)c1ccccc1 | HepG2 | MTT | 0.156 µM | – | cell death | 45.6% |
| Nc1ncnc2c1c(/C=C/C(=O)N1CCC(c3ccccc3)CC1)nn2CC1CCCC1 | OE33 | resazurin | – | 5 days | EC50 | > 30000 nM |
| CC(C)(C)c1cnc(CSc2cnc(NC(=O)C3CCN(CCCCCSc4cccc5c4CN(C4CCC(=O)NC4=O)C5=O)CC3)s2)o1 (stereo not shown) | HH | CCK-8 | 0.2 µM | – | viability | 0% |
| CC(=NNC(N)=S)c1ccc(Nc2nnc(-c3ccc(Cl)cc3)c3ccccc23)cc1 | HepG2 | MTT | 78 nM | 24 h | viability | 95.6% |
| CC(C)(C)c1cnc(CSc2cnc(NC(=O)C3CCN(CCCCCCCCSc4cccc5c4CN(C4CCC(=O)NC4=O)C5=O)CC3)s2)o1 (stereo not shown) | HH | CCK-8 | 10 nM | – | viability | 99.7% |
| C=CC(=O)NC1CCN(c2ncc3ncnc(Nc4ccc(Oc5ccc6c(c5)ncn6C)c(C)c4)c3n2)CC1 | PANC-03-27 | – | – | – | EC50 | 33.3 nM |
| S=C(Nc1ccccc1)Nc1ccc(Oc2nnc(-c3ccc(Cl)cc3)c3ccccc23)cc1 | HepG2 | MTT | 10 µM | 24 h | viability | 2.77% |
| CNc1ncc2c(/C=C/C(=O)N3CCC(OC)CC3)nn(Cc3ccc(C(F)(F)F)cc3)c2n1 | OE33 | resazurin | – | 5 days | EC50 | 1320 nM |
